Assay outcomes as filed in PubChem.
IMP-1 inhibitor = blocks Pseudomonas aeruginosa IMP-1 metallo-beta-lactamase. purified IMP-1, nitrocefin hydrolysis, epi-absorbance fluorescence. inhibition, % at 5.6 µM. hit rate 0.45% among 290,000. AID 1556;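 active means inhibition above the mean plus 3 SD of all compounds in the same screening run, cut at about 4.5% in these data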;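 further: 0% = IMP-1 with DMSO and 100% = DMSO wells lacking enzyme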
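system = purified recombinant IMP-1 beta-lactamase | amount = 0.2 nM IMP-1, as dispensed | medium = HEPES buffer pH 7.1 with ZnSO4 and Brij 35 | times = 25 °C, 15 min preincubation, 25 min reaction | detection = plate fluorescence quenching by hydrolysis product, ex 480/em 530 nm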
HCV NS3 hel inh = blocks Hepatitis C virus NS3 helicase unwinding; NS3 helicase DNA unwinding, Cy5 molecular beacon fluorescence; inhibition, % at 10.9 µM; hit rate 0.56% among 290,000; AID 1800;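 active means inhibition above the mean of all tested compounds plus 3 SD, set per campaign, cut at about 35% in these data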;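 further: 0% = DMSO wells and 100% = thioflavine S control wells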
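System: NS3 helicase fragment of HCV / Schedule: 1 h at 25 °C / Control set: DMSO alone as 0% and 110 µM thioflavine S as 100% / Reagent: Cy5/quencher beacon DNA duplex and ATP to start / Technique: Cy5 fluorescence / Replication: singlicate / Evaluation: % inhibition of end-to-start signal ratio versus controls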
FID counter = displaces DNA intercalator in HCV helicase counter-screen. DNA fluorescent intercalator displacement, fluorescence. inhibition, % at 7.9 µM. hit rate 0.17% among 290,000. AID 1845; in the data active means inhibition above about 37%;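 further: 0% = vehicle and 100% = reference compound; higher means more ethidium bromide displaced from hairpin DNA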
VIM-2 inh = inhibitors of Pseudomonas aeruginosa VIM-2 metallo-beta-lactamase | purified VIM-2, nitrocefin hydrolysis, epi-absorbance fluorescence | inhibition, % at 5.6 µM | hit rate 0.89% among 290,000;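 active means inhibition above the mean of all tested compounds plus 3 SD, cutoff set per screening run, cut at about 7.5% in these data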;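 further: red hydrolysis product quenches plate fluorescence so inhibitors raise well fluorescence; 0% = enzyme with DMSO and 100% = DMSO without enzyme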
Active calls of the source: *. Shown are actives, neighbours in structure and some others; about 1.9% of the full set was active somewhere.

SMILES | IMP-1 inhibitor | HCV NS3 hel inh | FID counter | VIM-2 inh
Cc1nc2ccccc2c2oc(C(=O)NCCN3CCCCC3C)cc12 (configuration not stated) | -3 | 5 | 16 | 11*
O=C(O)c1ccccc1COc1ccccc1Cl | 0 | -4 | 2 | -1
C=CCC(NC(C)c1ccccc1)c1ccco1 (configuration not stated) | 8.4* | 8 | 9 | 2
COc1cc2c(cc1OC)C(c1cccc(F)c1)CC(=O)N2 (configuration not stated) | 1 | -3 | -11 | 0
CCOc1ccc(NC(=O)CSc2nc3ccccc3c(=O)n2CCCC(=O)NCCCN2CCCC2=O)cc1 | 0 | -13 | -35 | 0
CC(C)N1CCC(N2CCN(Cc3ccc(-c4ccccc4Cl)o3)CC2CCO)CC1 (configuration not stated) | -2 | -45 | 53* | 0
O=S(=O)(NCCc1cccs1)c1ccc(Br)cc1 | 5.5* | 2 | -9 | 1
Cc1nccc(-c2cccc(NC(=O)c3ccccc3Cl)c2)n1 | -3 | -12 | -9 | -3
COc1ccc(-c2cc(C(F)(F)F)nc(N3CCOCC3)n2)cc1OC | -2 | -5 | -3 | -2
Clc1cccc(-c2ccc(CNCc3ccccn3)o2)c1 | -6 | 9 | 6 | 11*
Cc1nc2ccccc2c2oc(C(=O)N3CCC(N4CCCCC4)CC3)cc12 | 0 | -6 | 19 | 60*
COc1ccc(/C=C/C2=CC(C)(C)NC(=S)N2)cc1 | -3 | -6 | -4 | 0
COC(=O)c1[nH]c2ccc(Cl)cc2c1NC(=O)CCN1CCN(C2CCCCC2)CC1 | 8.0* | -8 | 19 | -2
Cc1ccc(OCC(=O)Nc2sc3c(c2C#N)CC(C)(C)NC3(C)C)cc1 | -3 | -10 | 18 | -3
CN(C)S(=O)(=O)c1cccc(NC(=S)Nc2cccc3cnccc23)c1 | 1 | 12 | 4 | 12*
Cc1ccc(C(=O)N[C@H](C(=O)Nc2sccc2C(N)=O)C(C)C)cc1 | -1 | 0 | -20 | -2
Cc1ccc(NC(=O)c2cnccn2)cc1C | 0 | -7 | -3 | -1
CCCCc1nc2cc(C(=O)NC(C)c3cnn(C)c3)ccc2o1 (configuration not stated) | 25* | 16 | -32 | -1
CCOC(=O)c1sc(-c2ccc(C(F)(F)F)cc2)nc1O | 4.9* | 36 | -13 | -1
CC(C)Oc1cccc(C(=O)Nc2ccc(N3CCN(C)CC3)cc2)c1 | 0 | -15 | 9 | 12*
Cc1cc(C)n2cc(CSCc3ccccc3)nc2n1 | -3 | 9 | -9 | 2
CN1CCC(OC(=O)c2ccccc2)CC1 | 0 | 19 | -9 | -1
COc1ccc(OC)c(NS(=O)(=O)c2ccc(NC(=O)c3ccc(NS(C)(=O)=O)cc3)cc2)c1 | -5 | -9 | -2 | -2
COc1cccc(Nc2nc3ccccc3n3cnnc23)c1 | -4 | -4 | -10 | 7.8*
Cc1ccc(N=Cc2ccc(N(C)C)cc2)cc1 | -4 | 4 | 4 | -3
SMILES | IMP-1 inhibitor | HCV NS3 hel inh | FID counter | VIM-2 inh
CCOC(=O)c1cnn(-c2ccccc2)c1NC(=O)CN1CCCCC1 | -2 | 1 | -2 | -2
O=C(CCCSc1nnnn1-c1cccc2ccccc12)c1ccc(F)cc1 | -3 | -9 | -23 | -3
Cc1nc(NCCc2ccc(S(N)(=O)=O)cc2)c2c3c(sc2n1)CCC3 | -3 | 2 | -19 | 7.9*
CNC[C@H](CC1CCCCC1)NC[C@H](Cc1ccccc1)NCCC12CC3CC(CC(C3)C1)C2 | 16* | -75 | 28 | 2
N#Cc1cc(C(=O)Cc2ccccc2)c[nH]1 | -2 | -11 | 2 | -2
COc1cc2c(cc1OC)C(c1ccccc1)CC2=O (configuration not stated) | 10* | 23 | -12 | 2
CCOC(=O)N1CCC(NC(=O)c2cc3c(=O)n(C)c4ccccc4c3n2C)CC1 | -3 | 10 | -23 | 5
Cc1ccc(C(=O)COC(=O)c2c(C)cc(=O)oc2C)cc1[N+](=O)[O-] | 1 | 17 | -5 | -3
CN(C)c1ccc(/C=N/N(CCC#N)C2=NS(=O)(=O)c3ccccc32)cc1 | -2 | 3 | -18 | 9.1*
Cc1cc(NC(=O)Cc2cccs2)no1 | 6.8* | 29 | -10 | -3
